Data as given in ChEMBL document CHEMBL3769382, “Structure-Based Discovery of Novel and Selective 5-Hydroxytryptamine 2B Receptor Antagonists for the Treatment of Irritable Bowel Syndrome” (J Med Chem, 2016).
Values belong to the compound of their own block, whether it stands above or below them.

Tests used:
[1] = molecular target: T1, 5-hydroxytryptamine receptor 2B (Homo sapiens, UniProt P41595); assay: Displacement of [3H]LSD from 5-HT2B receptor (unknown origin) after 1.5 hrs by microbeta scintillation counting method
T1 sequence (P41595 whole entry): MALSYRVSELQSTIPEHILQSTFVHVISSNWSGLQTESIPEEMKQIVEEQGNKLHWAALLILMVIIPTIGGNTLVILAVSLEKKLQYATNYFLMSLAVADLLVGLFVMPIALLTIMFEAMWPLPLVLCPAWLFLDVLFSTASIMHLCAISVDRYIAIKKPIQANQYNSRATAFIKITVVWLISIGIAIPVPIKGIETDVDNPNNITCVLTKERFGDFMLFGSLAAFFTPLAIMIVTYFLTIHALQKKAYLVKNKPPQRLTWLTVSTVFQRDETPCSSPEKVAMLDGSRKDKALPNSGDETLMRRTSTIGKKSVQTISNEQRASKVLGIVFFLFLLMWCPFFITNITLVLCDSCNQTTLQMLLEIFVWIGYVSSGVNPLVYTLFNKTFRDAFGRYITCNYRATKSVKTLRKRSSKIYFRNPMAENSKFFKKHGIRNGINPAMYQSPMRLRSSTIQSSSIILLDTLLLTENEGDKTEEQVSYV

[2] = molecular target: T2, 5-hydroxytryptamine receptor 2C (Homo sapiens, UniProt P28335); assay: Displacement of [3H]LSD from 5-HT2C receptor (unknown origin) after 1.5 hrs by microbeta scintillation counting method
T2 sequence (P28335 whole entry): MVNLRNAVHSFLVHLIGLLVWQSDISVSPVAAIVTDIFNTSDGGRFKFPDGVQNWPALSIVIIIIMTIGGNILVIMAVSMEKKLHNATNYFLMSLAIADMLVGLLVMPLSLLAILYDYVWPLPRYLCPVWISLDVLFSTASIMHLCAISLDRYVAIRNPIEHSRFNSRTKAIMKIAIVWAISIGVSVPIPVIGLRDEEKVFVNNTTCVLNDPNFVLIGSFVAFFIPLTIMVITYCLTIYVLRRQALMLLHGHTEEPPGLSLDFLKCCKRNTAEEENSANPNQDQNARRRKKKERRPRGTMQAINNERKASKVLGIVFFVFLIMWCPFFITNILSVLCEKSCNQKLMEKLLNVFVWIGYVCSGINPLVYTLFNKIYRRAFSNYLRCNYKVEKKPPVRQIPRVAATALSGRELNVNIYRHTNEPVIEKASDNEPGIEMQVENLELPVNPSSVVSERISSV

[3] = molecular target: T3, 5-hydroxytryptamine receptor 3A (Homo sapiens, UniProt P46098); assay: Displacement of [3H]LY278584 from 5-HT3 receptor (unknown origin) after 1.5 hrs by microbeta scintillation counting method
T3 sequence (P46098 whole entry): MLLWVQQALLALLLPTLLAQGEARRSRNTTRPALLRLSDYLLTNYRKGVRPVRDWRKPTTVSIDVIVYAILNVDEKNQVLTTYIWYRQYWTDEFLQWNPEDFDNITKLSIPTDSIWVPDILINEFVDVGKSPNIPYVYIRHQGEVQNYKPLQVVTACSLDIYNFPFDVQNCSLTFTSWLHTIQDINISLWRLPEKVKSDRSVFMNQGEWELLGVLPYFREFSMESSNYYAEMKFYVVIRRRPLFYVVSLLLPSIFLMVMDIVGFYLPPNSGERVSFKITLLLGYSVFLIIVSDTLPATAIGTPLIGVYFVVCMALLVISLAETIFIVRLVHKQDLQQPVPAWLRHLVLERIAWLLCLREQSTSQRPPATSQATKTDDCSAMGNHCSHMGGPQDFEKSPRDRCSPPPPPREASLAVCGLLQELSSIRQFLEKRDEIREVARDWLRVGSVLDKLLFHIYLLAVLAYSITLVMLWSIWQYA

[4] = molecular target: 5-hydroxytryptamine receptor 5A (Homo sapiens, UniProt P47898); assay: Displacement of [3H]LSD from 5-HT5A receptor (unknown origin) after 1.5 hrs by microbeta scintillation counting method
Chain of 5-hydroxytryptamine receptor 5A (P47898 whole entry): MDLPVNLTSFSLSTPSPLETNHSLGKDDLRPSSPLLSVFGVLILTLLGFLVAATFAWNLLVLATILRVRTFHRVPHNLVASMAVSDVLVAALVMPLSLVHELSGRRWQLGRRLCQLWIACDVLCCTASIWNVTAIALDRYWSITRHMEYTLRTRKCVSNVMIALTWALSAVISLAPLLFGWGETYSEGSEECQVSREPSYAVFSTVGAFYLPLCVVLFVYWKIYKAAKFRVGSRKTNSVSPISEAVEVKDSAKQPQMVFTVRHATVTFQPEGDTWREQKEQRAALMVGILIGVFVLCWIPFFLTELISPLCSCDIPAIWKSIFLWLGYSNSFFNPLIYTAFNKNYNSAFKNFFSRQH

[5] = molecular target: 5-hydroxytryptamine receptor 6 (Homo sapiens, UniProt P50406); assay: Displacement of [3H]LSD from 5-HT6 receptor (unknown origin) after 1.5 hrs by microbeta scintillation counting method
Chain of 5-hydroxytryptamine receptor 6 (P50406 whole entry): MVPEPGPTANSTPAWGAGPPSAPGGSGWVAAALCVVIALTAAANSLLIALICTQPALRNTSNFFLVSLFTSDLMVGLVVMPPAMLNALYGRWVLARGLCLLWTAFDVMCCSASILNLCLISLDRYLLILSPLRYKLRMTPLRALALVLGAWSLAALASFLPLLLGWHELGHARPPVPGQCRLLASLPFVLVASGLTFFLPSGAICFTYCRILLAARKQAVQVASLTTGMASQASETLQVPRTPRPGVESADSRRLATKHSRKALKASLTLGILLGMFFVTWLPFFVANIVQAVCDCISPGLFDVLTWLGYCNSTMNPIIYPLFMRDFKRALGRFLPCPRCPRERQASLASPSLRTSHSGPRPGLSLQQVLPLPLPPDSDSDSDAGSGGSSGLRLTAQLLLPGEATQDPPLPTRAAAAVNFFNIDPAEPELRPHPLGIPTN

[6] = molecular target: 5-hydroxytryptamine receptor 7 (Homo sapiens, UniProt P34969); assay: Displacement of [3H]LSD from 5-HT7A receptor (unknown origin) after 1.5 hrs by microbeta scintillation counting method
Chain of 5-hydroxytryptamine receptor 7 (P34969 whole entry): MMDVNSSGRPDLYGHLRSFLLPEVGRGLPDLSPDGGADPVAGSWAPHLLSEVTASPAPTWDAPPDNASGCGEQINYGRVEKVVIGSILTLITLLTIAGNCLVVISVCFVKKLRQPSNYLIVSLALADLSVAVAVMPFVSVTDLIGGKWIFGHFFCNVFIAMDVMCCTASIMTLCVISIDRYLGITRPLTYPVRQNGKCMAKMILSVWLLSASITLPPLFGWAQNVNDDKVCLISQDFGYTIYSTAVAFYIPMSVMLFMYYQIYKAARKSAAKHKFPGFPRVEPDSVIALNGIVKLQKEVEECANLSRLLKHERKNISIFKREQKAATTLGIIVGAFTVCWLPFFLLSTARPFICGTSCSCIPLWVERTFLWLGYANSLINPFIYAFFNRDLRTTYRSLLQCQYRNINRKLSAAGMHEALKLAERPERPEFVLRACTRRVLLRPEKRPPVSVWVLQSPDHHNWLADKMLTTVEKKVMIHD

[7] = molecular target: 5-hydroxytryptamine receptor 1E (Homo sapiens, UniProt P28566); assay: Displacement of [3H]-5-HT from 5-HT1E receptor (unknown origin) after 1.5 hrs by microbeta scintillation counting method
Chain of 5-hydroxytryptamine receptor 1E (P28566 whole entry): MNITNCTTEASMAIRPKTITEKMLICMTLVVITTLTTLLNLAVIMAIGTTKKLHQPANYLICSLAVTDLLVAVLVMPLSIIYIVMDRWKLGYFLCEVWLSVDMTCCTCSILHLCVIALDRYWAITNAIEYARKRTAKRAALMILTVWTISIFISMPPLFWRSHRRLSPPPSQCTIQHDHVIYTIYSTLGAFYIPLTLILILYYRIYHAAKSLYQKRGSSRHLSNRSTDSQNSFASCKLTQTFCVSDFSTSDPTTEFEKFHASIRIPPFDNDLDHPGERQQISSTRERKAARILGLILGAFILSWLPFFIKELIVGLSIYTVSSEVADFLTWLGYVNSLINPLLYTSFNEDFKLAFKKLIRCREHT

[8] = molecular target: 5-hydroxytryptamine receptor 2A (Homo sapiens, UniProt P28223); assay: Displacement of [3H]Ketanserin from 5-HT2A receptor (unknown origin) after 1.5 hrs by microbeta scintillation counting method
Chain of 5-hydroxytryptamine receptor 2A (P28223 whole entry): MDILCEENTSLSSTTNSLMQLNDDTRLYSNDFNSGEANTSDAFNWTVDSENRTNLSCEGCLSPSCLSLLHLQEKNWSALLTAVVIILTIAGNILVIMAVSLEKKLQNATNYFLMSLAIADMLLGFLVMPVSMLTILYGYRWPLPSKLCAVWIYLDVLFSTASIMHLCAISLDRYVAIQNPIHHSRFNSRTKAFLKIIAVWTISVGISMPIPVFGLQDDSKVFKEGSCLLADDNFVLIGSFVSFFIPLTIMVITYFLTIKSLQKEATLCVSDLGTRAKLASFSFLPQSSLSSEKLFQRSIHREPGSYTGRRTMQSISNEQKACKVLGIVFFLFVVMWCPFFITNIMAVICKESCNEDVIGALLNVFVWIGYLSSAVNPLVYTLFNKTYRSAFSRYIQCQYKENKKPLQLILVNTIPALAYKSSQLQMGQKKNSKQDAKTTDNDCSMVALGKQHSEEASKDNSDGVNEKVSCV

[9] = molecular target: 5-hydroxytryptamine receptor 1D (Homo sapiens, UniProt P28221); assay: Displacement of [3H][…] from 5-HT1D receptor (unknown origin) after 1.5 hrs by microbeta scintillation counting method
Chain of 5-hydroxytryptamine receptor 1D (P28221 whole entry): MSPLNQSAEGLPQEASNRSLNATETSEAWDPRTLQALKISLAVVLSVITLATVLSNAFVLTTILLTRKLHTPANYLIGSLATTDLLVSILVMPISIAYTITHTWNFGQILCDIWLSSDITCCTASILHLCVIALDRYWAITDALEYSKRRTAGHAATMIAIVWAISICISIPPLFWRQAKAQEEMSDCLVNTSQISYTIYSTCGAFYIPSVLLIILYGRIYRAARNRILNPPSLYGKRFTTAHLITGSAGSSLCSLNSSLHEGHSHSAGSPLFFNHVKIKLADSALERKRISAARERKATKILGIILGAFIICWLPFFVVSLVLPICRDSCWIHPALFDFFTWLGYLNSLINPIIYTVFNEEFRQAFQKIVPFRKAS

[10] = molecular target: T4, 5-hydroxytryptamine receptor 1A (Homo sapiens, UniProt P08908); assay: Displacement of [3H]8-OH-DPAT from 5-HT1A receptor (unknown origin) after 1.5 hrs by microbeta scintillation counting method
T4 sequence (P08908 whole entry): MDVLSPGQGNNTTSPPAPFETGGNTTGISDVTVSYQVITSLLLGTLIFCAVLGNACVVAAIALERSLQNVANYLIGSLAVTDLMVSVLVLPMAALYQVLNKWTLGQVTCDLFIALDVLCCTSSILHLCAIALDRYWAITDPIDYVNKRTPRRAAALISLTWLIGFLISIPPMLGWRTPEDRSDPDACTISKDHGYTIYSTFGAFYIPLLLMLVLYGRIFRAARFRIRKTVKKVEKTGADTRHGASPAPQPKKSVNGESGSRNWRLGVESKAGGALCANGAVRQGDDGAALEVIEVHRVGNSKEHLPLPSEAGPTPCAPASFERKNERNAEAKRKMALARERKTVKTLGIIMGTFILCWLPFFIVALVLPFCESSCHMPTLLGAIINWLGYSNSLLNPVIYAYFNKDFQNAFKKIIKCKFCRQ

[11] = molecular target: 5-hydroxytryptamine receptor 1B (Homo sapiens, UniProt P28222); assay: Displacement of [3H][…] from 5-HT1B receptor (unknown origin) after 1.5 hrs by microbeta scintillation counting method
Chain of 5-hydroxytryptamine receptor 1B (P28222 whole entry): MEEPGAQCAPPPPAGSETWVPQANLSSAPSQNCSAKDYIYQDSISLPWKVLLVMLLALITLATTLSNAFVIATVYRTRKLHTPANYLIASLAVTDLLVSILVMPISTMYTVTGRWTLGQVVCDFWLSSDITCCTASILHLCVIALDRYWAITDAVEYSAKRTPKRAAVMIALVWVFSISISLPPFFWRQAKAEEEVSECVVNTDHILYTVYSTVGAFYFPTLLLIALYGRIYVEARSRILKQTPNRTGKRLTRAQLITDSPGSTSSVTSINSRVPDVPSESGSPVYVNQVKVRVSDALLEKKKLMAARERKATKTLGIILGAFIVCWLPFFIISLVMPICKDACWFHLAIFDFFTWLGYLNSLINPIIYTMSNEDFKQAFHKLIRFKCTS

[12] = molecular target: T1, 5-hydroxytryptamine receptor 2B; assay: Antagonist activity at 5-HT2B receptor (unknown origin) expressed in CHO-K1 cells assessed as calcium flux at 1 uM after 60 mins by FLIPR assay; format: functional, cell-based
Outline: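 CHO-K1 cells stably expressing 5-HT2B receptor, antagonist mode, calcium flux read-out. Compounds screened at 10 μM and 1 μM; dose-response curves run for compounds active in the screen to give IC50.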

[13] = system: Rattus norvegicus; assay: Inhibition of visceral hypersensitivity in Sprague-Dawley rat model of IBS assessed as […] by measuring abdominal contraction at 30 mg/kg, po by colorectal distention test; format: functional; settings: Abdomen
Outline: (§1)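 Rat IBS model induced by TNBS injection, then chronic unpredictable mild stress; colon histology checked by HE staining. Compound given orally at 30 mg/kg. Visceral sensitivity scored by abdominal withdrawal reflex, with pain thresholds in mmHg at scores 3 and 4. Compared with control rats; % inhibition derived from thresholds.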

[14] = molecular target: Voltage-gated inwardly rectifying potassium channel KCNH2 (Homo sapiens, UniProt Q12809); assay: Inhibition of human ERG channel by patch clamp assay
Chain of Voltage-gated inwardly rectifying potassium channel KCNH2 (Q12809 whole entry): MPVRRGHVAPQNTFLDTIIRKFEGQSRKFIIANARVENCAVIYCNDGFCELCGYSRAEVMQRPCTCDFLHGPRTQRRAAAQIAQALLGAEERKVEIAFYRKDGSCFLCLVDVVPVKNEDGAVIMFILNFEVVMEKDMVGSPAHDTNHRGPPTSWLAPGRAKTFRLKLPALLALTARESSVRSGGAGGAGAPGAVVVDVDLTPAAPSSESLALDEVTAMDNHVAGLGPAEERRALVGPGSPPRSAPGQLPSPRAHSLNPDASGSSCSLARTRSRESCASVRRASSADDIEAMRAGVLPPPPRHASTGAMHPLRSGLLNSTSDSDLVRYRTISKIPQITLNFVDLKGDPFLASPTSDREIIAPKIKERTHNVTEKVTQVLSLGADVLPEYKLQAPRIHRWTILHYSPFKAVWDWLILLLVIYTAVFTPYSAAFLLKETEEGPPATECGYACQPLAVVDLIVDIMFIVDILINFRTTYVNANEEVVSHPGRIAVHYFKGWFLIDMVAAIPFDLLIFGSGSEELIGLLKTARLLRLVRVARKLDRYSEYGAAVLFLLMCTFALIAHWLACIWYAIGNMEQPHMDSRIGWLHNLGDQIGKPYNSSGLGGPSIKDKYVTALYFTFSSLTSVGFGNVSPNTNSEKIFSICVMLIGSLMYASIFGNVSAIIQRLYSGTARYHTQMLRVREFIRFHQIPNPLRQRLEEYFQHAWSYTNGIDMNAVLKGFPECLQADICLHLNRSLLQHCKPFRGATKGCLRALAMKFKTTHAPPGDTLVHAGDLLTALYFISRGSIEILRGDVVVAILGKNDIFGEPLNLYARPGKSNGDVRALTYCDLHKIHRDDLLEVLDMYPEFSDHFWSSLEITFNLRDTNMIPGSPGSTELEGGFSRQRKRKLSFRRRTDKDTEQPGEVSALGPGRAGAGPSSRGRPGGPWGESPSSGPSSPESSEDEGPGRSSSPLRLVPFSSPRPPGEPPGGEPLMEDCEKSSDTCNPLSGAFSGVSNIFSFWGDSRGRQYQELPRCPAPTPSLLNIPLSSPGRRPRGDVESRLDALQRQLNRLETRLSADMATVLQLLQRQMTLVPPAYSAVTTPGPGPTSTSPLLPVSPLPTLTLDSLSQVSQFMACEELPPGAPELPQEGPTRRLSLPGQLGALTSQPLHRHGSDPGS

[15] = system: Rattus norvegicus; assay: Acute toxicity in Sprague-Dawley rat at 500 mg/kg, po; format: organism-based; settings: in vivo
[16] = system: Rattus norvegicus; assay: Inhibition of visceral hypersensitivity in Sprague-Dawley rat model of IBS assessed as […] by measuring lifting of pelvic structure and arching of body at 30 mg/kg, po by colorectal distention test; format: functional; outline: as §1

- Ki [1]: 38.5 nM
- Ki [2]: 1200 nM
- Ki [3]: > 10000 nM
- Ki [4]: 595 nM
- Ki [5]: 4780 nM
- Ki [6]: 516 nM
- Ki [7]: > 10000 nM
- Ki [8]: 1540 nM
- Ki [9]: 3830 nM
- Ki [10]: 116 nM
- Ki [11]: 9650 nM
- inhibition [12]: 91.8%
Structure (SMILES): CCOC(=O)c1cccc(NC2=NC(N(C)C)=NC3(CCCCC3)N2)c1

- inhibition [12]: 20.7%
Structure (SMILES): COc1ccccc1NC1=NC(N)=NC2(CCCCC2)N1

- inhibition [12]: 50.4%
Structure (SMILES): CCOC(=O)c1cccc(N(C)C2=NC(N)=NC3(CCCCC3)N2)c1

- Ki [1]: 7.2 nM
- Ki [2]: 851 nM
- Ki [3]: > 10000 nM
- Ki [4]: 457 nM
- Ki [5]: 3590 nM
- Ki [6]: 472 nM
- Ki [7]: > 10000 nM
- Ki [8]: 174 nM
- Ki [9]: 8590 nM
- Ki [10]: 714 nM
- Ki [11]: > 10000 nM
- inhibition [12]: 107%
Structure (SMILES): CCOC(=O)c1cccc(NC2=NC(N)=NC3(CCCCC3)N2)c1

- inhibition [12]: 57.1%
Structure (SMILES): NC1=NC2(CCCCC2)NC(Nc2ccc(Cl)cc2)=N1

- inhibition [12]: 4.4%
Structure (SMILES): NC1=NC2(CCCCC2)NC(Nc2cccc(C(=O)O)c2)=N1

- inhibition [12]: 106%
Structure (SMILES): CCCC(=O)c1cccc(NC2=NC(N)=NC3(CCCCC3)N2)c1

- inhibition [12]: 4%
Structure (SMILES): NC1=NC2(CCCCC2)NC(Nc2cccc(C(=O)C3CC3)c2)=N1

- inhibition [12]: 63%
Structure (SMILES): COc1cccc(NC2=NC(N)=NC3(CCCC3)N2)c1

- inhibition [12]: 40.7%
Structure (SMILES): CCN(CC)C(=O)c1cccc(NC2=NC(N)=NC3(CCCCC3)N2)c1

- inhibition [12]: 39.9%
Structure (SMILES): Cc1ccccc1NC1=NC(N)=NC2(CCCCC2)N1

Second part, the compound before the results:

Structure (SMILES): NC1=NC2(CCCCC2)NC(Nc2cccc(Br)c2)=N1
- inhibition in vivo at 30 mg/kg [13]: 68%
- Ki [1]: 6.2 nM
- Ki [2]: 156 nM
- Ki [3]: > 10000 nM
- Ki [4]: 227 nM
- Ki [5]: 3030 nM
- Ki [6]: 401 nM
- IC50 [14]: > 1000 nM
- Activity [15]: Non-toxic
- inhibition in vivo at 30 mg/kg [16]: 63%
- Ki [7]: > 10000 nM
- Ki [8]: 211 nM
- Ki [9]: 2900 nM
- Ki [10]: 320 nM
- Ki [11]: > 10000 nM
- inhibition [12]: 97.4%

Structure (SMILES): CC1(C)N=C(N)N=C(Nc2cccc(Br)c2)N1
- Ki [1]: 20.5 nM
- Ki [2]: 265 nM
- Ki [3]: > 10000 nM
- Ki [4]: 389 nM
- Ki [5]: 696 nM
- Ki [6]: 2080 nM
- Ki [7]: > 10000 nM
- Ki [8]: 783 nM
- Ki [9]: 2650 nM
- Ki [10]: 660 nM
- Ki [11]: 1530 nM
- inhibition [12]: 75.9%

Structure (SMILES): COc1cccc(NC2=NC(N)=NC3(CCCCC3)N2)c1
- inhibition [12]: 84.6%

Structure (SMILES): CCCOC(=O)c1cccc(NC2=NC(N)=NC3(CCCCC3)N2)c1
- inhibition [12]: 110%

Structure (SMILES): CCNC(=O)c1cccc(NC2=NC(N)=NC3(CCCCC3)N2)c1
- Ki [1]: 27.5 nM
- Ki [2]: 1900 nM
- Ki [3]: > 10000 nM
- Ki [4]: 994 nM
- Ki [5]: 5910 nM
- Ki [6]: 427 nM
- Ki [7]: > 10000 nM
- Ki [8]: 1310 nM
- Ki [9]: > 10000 nM
- Ki [10]: 6760 nM
- Ki [11]: > 10000 nM
- inhibition [12]: 95.5%

Structure (SMILES): CN(C)c1ccc(NC2=NC(N)=NC3(CCCCC3)N2)cc1
- inhibition [12]: 17.6%

Structure (SMILES): Cc1ccc(NC2=NC(N)=NC3(CCCCC3)N2)cc1
- inhibition [12]: 50.2%

Structure (SMILES): CCOC(=O)c1cccc(NC2=NC(NC)=NC3(CCCCC3)N2)c1
- inhibition [12]: 108%
